Each block holds one compound with its values, some of them ahead of it. Active and inactive are the calls of the source. The rule behind the calls is not given here.
Legend:
[1] = molecular target: Glutamate receptor ionotropic, NMDA 2B (Rattus norvegicus, UniProt Q00960); assay: Displacement of [3H]ifenprodil from rat brain membrane NR2B receptor
[2] = molecular target: Glutamate receptor ionotropic, NMDA 2B (Rattus norvegicus) (UniProt Q00960); assay: Displacement of [3H]ifenprodil from rat brain membrane NR2B receptor relative to ifenprodil
[3] = molecular target: T1, Glutamate NMDA receptor; GRIN1/GRIN2A (Homo sapiens, UniProt Q05586+Q12879); assay: Activity at NR1/NR2A receptor expressed in xenopus oocytes assessed as Inhibition of L-glutamate and glycine-induced current response at 100 uM; format: cell-based; details: Oocyte
[4] = molecular target: T1, Glutamate NMDA receptor; GRIN1/GRIN2A; assay: Activity at NR1/NR2A receptor expressed in xenopus oocytes assessed as effect on L-glutamate and glycine-induced current response; format: cell-based, Oocyte
[5] = molecular target: T2, Glutamate NMDA receptor; GRIN1/GRIN2B (Homo sapiens, UniProt Q05586+Q13224); assay: Inhibition of NR1/NR2B receptor expressed in xenopus oocytes assessed as effect on L-glutamate and glycine-induced current response relative to ifenprodil; format: cell-based; details: Oocyte
Summary of the method: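 Two-electrode voltage clamp on Xenopus oocytes expressing wild-type NR1/NR2B. Currents evoked by saturating L-glutamate plus glycine, 100 µM each; compound applied during the NMDA response and change in current size measured.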

[6] = molecular target: T2, Glutamate NMDA receptor; GRIN1/GRIN2B; assay: Inhibition of N-terminal domain truncated NR1/NR2B receptor expressed in xenopus oocytes assessed as effect on L-glutamate and glycine-induced current response; format: cell-based, Oocyte
[7] = Stability in frogs Ringer buffer in presence of N-acetyl cysteine methyl ester by HPLC; format: physicochemical; details: frog's Ringer buffer with N-acetyl cysteine methyl ester
Summary of the method: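 Half-life in frog's Ringer buffer, pH 7.4, followed by HPLC peak-area decrease over time in presence of excess N-acetyl cysteine methyl ester; NACME and compound levels varied per run (mM range); reactivity also expressed in relative terms.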

[8] = molecular target: T2, Glutamate NMDA receptor; GRIN1/GRIN2B; assay: Inhibition of NR1/NR2B receptor expressed in xenopus oocytes assessed as effect on L-glutamate and glycine-induced current response; format: cell-based, Oocyte
Summary of the method: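 Two-electrode voltage clamp on Xenopus oocytes expressing wild-type NR1/NR2B receptors. NMDA currents were evoked with saturating L-glutamate plus glycine. The compound was applied during an ongoing NMDA response, and the change in current amplitude it induced was measured.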

[9] = Stability in frogs Ringer buffer by HPLC; format: physicochemical; details: frog's Ringer buffer
[10] = molecular target: T2, Glutamate NMDA receptor; GRIN1/GRIN2B; assay: Inhibition of N-terminal domain truncated NR1/NR2B receptor expressed in xenopus oocytes assessed as effect on L-glutamate and glycine-induced current response upto 100 uM; format: cell-based; details: Oocyte
[11] = molecular target: T1, Glutamate NMDA receptor; GRIN1/GRIN2A; assay: Inhibition of NR1/NR2A receptor expressed in xenopus oocytes assessed as effect on L-glutamate and glycine-induced current response; format: cell-based, Oocyte
[12] = molecular target: T2, Glutamate NMDA receptor; GRIN1/GRIN2B; assay: Inhibition of NR1/NR2B receptor expressed in xenopus oocytes assessed as effect on L-glutamate and glycine-induced current response at 10 uM; format: cell-based; details: Oocyte

Chain of Glutamate receptor ionotropic, NMDA 2B (Q00960 whole entry): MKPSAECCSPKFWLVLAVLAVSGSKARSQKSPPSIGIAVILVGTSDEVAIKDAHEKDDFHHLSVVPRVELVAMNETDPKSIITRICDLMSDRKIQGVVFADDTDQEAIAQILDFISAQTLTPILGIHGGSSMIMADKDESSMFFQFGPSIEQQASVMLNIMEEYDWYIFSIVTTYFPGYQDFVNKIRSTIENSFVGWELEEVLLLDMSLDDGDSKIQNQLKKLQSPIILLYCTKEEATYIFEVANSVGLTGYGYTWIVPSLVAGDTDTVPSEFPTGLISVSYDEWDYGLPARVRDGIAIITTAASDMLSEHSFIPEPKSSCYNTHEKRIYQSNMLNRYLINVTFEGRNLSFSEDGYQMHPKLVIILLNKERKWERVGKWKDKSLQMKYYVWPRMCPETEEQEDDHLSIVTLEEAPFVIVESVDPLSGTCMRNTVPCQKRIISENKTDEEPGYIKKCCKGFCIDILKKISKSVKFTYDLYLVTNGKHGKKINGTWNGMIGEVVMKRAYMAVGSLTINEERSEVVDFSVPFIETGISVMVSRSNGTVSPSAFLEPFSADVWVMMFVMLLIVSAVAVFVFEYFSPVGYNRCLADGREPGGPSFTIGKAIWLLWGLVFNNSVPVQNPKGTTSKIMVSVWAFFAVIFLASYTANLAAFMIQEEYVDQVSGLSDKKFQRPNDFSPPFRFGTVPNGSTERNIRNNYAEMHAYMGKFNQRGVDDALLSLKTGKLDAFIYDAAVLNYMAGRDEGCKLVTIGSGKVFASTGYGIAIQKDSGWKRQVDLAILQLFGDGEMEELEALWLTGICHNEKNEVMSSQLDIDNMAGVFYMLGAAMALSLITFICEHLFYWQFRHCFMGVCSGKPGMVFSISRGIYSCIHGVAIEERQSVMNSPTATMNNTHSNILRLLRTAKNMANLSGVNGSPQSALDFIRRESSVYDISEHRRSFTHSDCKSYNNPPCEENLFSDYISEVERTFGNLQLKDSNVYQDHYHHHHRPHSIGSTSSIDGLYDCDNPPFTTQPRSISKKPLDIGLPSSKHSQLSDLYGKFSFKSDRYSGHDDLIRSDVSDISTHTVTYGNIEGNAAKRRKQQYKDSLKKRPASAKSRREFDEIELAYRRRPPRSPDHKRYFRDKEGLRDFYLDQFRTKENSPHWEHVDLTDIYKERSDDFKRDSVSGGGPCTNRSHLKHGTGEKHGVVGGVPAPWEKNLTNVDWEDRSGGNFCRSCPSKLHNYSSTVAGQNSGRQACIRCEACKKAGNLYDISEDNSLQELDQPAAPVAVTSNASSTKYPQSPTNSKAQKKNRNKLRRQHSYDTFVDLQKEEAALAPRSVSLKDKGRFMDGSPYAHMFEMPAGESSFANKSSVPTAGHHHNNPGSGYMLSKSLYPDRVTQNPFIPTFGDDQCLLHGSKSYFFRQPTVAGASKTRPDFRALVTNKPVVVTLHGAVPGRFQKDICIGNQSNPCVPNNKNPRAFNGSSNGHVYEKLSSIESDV
Chain of Glutamate receptor ionotropic, NMDA 2B (Rattus norvegicus) (Q00960 27-1482 limits assumed): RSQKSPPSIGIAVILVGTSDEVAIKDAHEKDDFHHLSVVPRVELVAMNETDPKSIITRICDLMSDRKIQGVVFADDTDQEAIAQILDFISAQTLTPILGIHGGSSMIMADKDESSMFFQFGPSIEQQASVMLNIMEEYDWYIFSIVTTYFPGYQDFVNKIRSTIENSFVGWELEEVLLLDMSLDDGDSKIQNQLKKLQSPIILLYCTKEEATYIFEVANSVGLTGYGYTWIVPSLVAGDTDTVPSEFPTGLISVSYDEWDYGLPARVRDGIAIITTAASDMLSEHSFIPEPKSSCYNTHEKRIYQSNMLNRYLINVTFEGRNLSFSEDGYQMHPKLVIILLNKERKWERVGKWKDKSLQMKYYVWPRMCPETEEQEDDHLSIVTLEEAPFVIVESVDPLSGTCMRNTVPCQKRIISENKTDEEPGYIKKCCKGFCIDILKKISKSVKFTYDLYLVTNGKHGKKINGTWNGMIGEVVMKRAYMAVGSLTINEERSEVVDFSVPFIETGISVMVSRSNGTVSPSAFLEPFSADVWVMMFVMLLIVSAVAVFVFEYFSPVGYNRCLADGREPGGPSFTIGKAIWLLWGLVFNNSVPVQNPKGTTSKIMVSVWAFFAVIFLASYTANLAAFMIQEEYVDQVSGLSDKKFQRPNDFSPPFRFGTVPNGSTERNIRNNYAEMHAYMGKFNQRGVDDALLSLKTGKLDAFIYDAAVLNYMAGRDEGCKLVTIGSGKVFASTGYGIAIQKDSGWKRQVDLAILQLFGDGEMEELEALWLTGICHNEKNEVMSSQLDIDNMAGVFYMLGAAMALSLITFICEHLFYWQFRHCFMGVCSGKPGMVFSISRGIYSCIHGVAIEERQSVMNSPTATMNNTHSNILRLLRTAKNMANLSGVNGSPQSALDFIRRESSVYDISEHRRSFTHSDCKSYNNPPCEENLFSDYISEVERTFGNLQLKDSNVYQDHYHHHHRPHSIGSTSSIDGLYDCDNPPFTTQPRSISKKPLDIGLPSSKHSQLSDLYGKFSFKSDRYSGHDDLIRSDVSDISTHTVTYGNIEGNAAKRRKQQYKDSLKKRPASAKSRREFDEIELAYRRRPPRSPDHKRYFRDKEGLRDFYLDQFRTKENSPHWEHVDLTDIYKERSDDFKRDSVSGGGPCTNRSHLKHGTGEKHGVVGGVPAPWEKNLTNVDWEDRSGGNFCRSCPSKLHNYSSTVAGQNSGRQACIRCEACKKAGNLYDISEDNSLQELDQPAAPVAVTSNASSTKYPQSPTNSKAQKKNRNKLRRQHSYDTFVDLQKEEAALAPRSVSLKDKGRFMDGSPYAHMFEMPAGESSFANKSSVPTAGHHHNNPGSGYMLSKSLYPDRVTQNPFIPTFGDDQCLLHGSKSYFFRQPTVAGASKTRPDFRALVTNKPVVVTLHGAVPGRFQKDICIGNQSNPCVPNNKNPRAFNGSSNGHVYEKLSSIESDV

Ki [1]: 62 nM
Ratio [2]: 16
Structure (SMILES): Oc1ccc(C(O)CN2CCC(Cc3ccccc3)CC2)cc1 (stereo not given)

Ki [1]: 248 nM
half-life [7]: 1.03 h
Ratio [2]: 23
half-life [9]: 5 h
Structure (SMILES): C=C(CN1CCC(Cc2ccccc2)CC1)C(=O)c1ccc([N+](=O)[O-])cc1

Ratio [2]: 27
Structure (SMILES): CC(C(O)c1ccc(N)cc1)N1CCC(Cc2ccccc2)CC1 (racemic; threo) [listing 2 of 2 here]

Ki [1]: 200 nM
Ratio [2]: 18
Structure (SMILES): O=C(CN1CCC(Cc2ccc([N+](=O)[O-])cc2)CC1)c1ccc(O)cc1

Ki [1]: 141 nM
Ratio [2]: 13
Structure (SMILES): O=C(CN1CCC(Cc2ccccc2)CC1)c1ccc(O)cc1

The next lines start with the compound.

Structure (SMILES): CC(C(=O)c1ccc(N)cc1)N1CCC(Cc2ccccc2)CC1 (stereo not given)
Ki [1]: 58 nM
Ratio [2]: 1

Structure (SMILES): CC(C(=O)c1ccc(NC(=O)CCl)cc1)N1CCC(Cc2ccccc2)CC1 (stereo not given)
inhibition [3]: 25%
EC50 [4]: > 100000 nM
Ki [1]: 493 nM
Ratio IC50 [5]: 130
IC50 [6]: 230000 nM
half-life [7]: 1.9 h
Ratio [2]: 45
IC50 [8]: 14000 nM
half-life [9]: > 24 h

Structure (SMILES): C=C(CN1CCC(Cc2ccccc2)CC1)C(=O)c1ccc(OC)cc1
inhibition [3]: 11%
EC50 [4]: > 100000 nM
Ki [1]: 527 nM
Ratio IC50 [5]: 640
Activity [10]: inactive
half-life [7]: 0.117 h
Ratio [2]: 48
IC50 [8]: 70000 nM
half-life [9]: 5 h

Structure (SMILES): O=C(CN1CCC(Cc2ccc(N=C=S)cc2)CC1)c1ccc(O)cc1
EC50 [4]: > 100000 nM
IC50 [11]: 16000 nM
Ki [1]: 245 nM
Ratio IC50 [5]: 145
IC50 [6]: 570000 nM
half-life [7]: 0.383 h
Ratio [2]: 22
IC50 [8]: 16000 nM
half-life [9]: > 24 h

Structure (SMILES): CC(C(O)c1ccc(N)cc1)N1CCC(Cc2ccccc2)CC1 (racemic; erythro) [listing 1 of 2 here]
Ki [1]: 97 nM

Structure (SMILES): CC(=O)Nc1ccc(C(=O)C(C)N2CCC(Cc3ccccc3)CC2)cc1 (stereo not given)
Ki [1]: 107 nM
Ratio [2]: 10

Structure (SMILES): CC(C(=O)c1ccc(N=C=S)cc1)N1CCC(Cc2ccccc2)CC1 (stereo not given)
Ki [1]: 679 nM
inhibition [12]: 8%
half-life [7]: 0.054 h
Ratio [2]: 62
half-life [9]: 20 h

Structure (SMILES): CC(C(O)c1ccc(N)cc1)N1CCC(Cc2ccccc2)CC1 (racemic; threo) [listing 1 of 2 here]
Ki [1]: 300 nM

Structure (SMILES): CC(C(O)c1ccc(N)cc1)N1CCC(Cc2ccccc2)CC1 (racemic; erythro) [listing 2 of 2 here]
Ratio [2]: 8.8
